Measurements collected from several papers.
Protocols differ between the studies behind these lines.
RPS6KA3: Ribosomal protein S6 kinase alpha-3 (RPS6KA3, Homo sapiens, UniProt P51812)
RPS6KA3 N-terminal kinase domain: Ribosomal protein S6 kinase alpha-3, N-terminal kinase domain (RPS6KA3, Homo sapiens, UniProt P51812)

SMILES | target | assay | conditions | measurement | result
O=c1[nH]c2ccccc2n1C1CCN(Cc2ccc(-c3[nH]c4cc5ncnc5cc4nc3-c3ccccc3)cc2)CC1 | RPS6KA3 | cell-free assay | 0.5 µM | remaining signal | 96.6%
N#CC1(c2ccccn2)CCN(Cc2cc(C(=O)O)c(=O)n3ccccc23)CC1 | Ribosomal protein S6 kinase alpha-3, C-terminal kinase domain (RPS6KA3, Homo sapiens, UniProt P51812) | cell-free assay, competition with immobilised ligand | 1 µM | remaining binding | 100%
Cn1cc(-c2cccc(N3CCc4c(sc5c4CC(C)(C)C5)C3=O)c2CO)cc(Nc2ccncn2)c1=O | RPS6KA3 | enzyme activity, inhibitor | 1 µM | inhibition | 1%
CC(C)(C)c1cc(C=C(C#N)C#N)cc(Br)c1O | RPS6KA3 | enzyme activity, inhibitor | 0.5 µM | remaining activity | 92.2%
Cn1cc(-c2cc(F)cc(N3CCn4c(cc5c4CCCC5)C3=O)c2CO)cc(Nc2ccc(N3CCN(C4COC4)CC3)cn2)c1=O | RPS6KA3 | enzyme activity, inhibitor | 0.1 µM | inhibition | 7%
COc1cc(Nc2ncc(F)c(Nc3ccc4c(n3)NC(=O)C(C)(C)O4)n2)cc(OC)c1OC | RPS6KA3 N-terminal kinase domain | binding, competition with immobilised ligand | 10 µM | inhibition | 88%
Cn1cncc1[C@](O)(COc1ccc(C#N)cc1-c1ccc(OC(F)(F)F)cc1)c1ccc(C#N)cc1 | RPS6KA3 N-terminal kinase domain | cell-free assay, competition with immobilised ligand | 1 µM | remaining binding | 100%
Nc1ncc(-c2nc(N3CCOCC3)nc(N3CCOCC3)n2)c(C(F)F)n1 | RPS6KA3 N-terminal kinase domain | binding, competition with immobilised ligand | 10 µM | remaining binding | 59%
Cc1nn(C)cc1-c1nc2c(N3CCN(Cc4ccc(Cl)cc4)CC3)c(Cl)cnc2[nH]1 | RPS6KA3 N-terminal kinase domain | binding, competition with immobilised ligand | 1 µM | remaining binding | 84%
